Laboratory results taken from ChEMBL document CHEMBL5331111, “Synthetic Biology Facilitates Semisynthetic Development of Type V Glycopeptide Antibiotics Targeting Vancomycin-Resistant Enterococcus” (J Med Chem, 2023).
Converted amounts (≈) assume the structure as drawn. The source made the active and inactive calls. The rule behind the calls is not given here.

Key:
Enterococcus faecium [1] = assay: Antibacterial activity against Vancomycin-resistant Enterococcus faecium ATCC 700221 infected in cyclophosphamide induced neutropenic thigh infection CD-1 mouse model assessed as increase in survival rate at 50 mg/kg, ip qid measured after 24 hrs post-infection; type: functional, organism-based
How it was run: (§1)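 Female CD-1 mice, 6–10 weeks old, made neutropenic with i.p. cyclophosphamide (150 mg/kg day 4, 100 mg/kg day 1). About 1 × 10^6 CFU of E. faecium ATCC 700221, grown in BHI with vancomycin, were injected into each thigh. Dosing was i.p. at 1, 3, 5 and 20 h post-infection, in PEG400/DMSO/H₂O (45/5/50) vehicle, with vehicle controls. Mice were euthanized at 24 h.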

Enterococcus faecium [2] = assay: Antibacterial activity against Vancomycin-resistant Enterococcus faecium ATCC 700221 infected in cyclophosphamide induced neutropenic thigh infection CD-1 mouse model assessed as reduction in weight loss at 50 mg/kg, ip qid measured after 24 hrs post-infection; type: functional, organism-based; how it was run: as §1
[3] = system: Mycobacterium tuberculosis; assay: Antimycobacterial activity against Mycobacterium tuberculosis H37Ra assessed as inhibition of bacterial growth measured after 7 days by resazurin dye based analysis; type: functional; conditions: 168 h, time 7 day
How it was run: (§2)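 Strains grown in 7H9 broth with 0.2% glycerol, 10% OADC and 0.05% Tween-80. Inoculum was about 5 × 10^5 CFU/mL, checked by plating on 7H10/OADC agar to be 3–8 × 10^5. Read at 2 days for M. smegmatis and 7 days for M. tuberculosis H37Ra, M. bovis and M. avium. Resazurin 30 μg/mL was then added for one further day. Values are averages of at least two experiments.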

[4] = system: Mycolicibacterium fortuitum; assay: Antimycobacterial activity against Mycobacterium fortuitum ATCC 6891 assessed as inhibition of bacterial growth measured after 2 days by resazurin dye based analysis; type: functional; conditions: ATCC 6891, 48 h, time 2 day
How it was run: (§3)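 Cultured in 7H9 with 0.2% glycerol, 10% OADC and 0.05% Tween-80. Inoculum diluted to ~5 × 10^5 CFU/mL and confirmed at 3–8 × 10^5 by plating on 7H10 agar. Growth read at 2 days, then 30 μg/mL resazurin added for one more day. Values averaged from at least two experiments.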

[5] = system: Mycobacteroides abscessus; assay: Antimycobacterial activity against Mycobacterium abscessus ATCC 19977 assessed as inhibition of bacterial growth measured after 2 days by resazurin dye based analysis; type: functional; conditions: ATCC 19977, 48 h, time 2 day; how it was run: as §3
[6] = system: Mycolicibacterium smegmatis; assay: Antimycobacterial activity against Mycobacterium smegmatis MC2 155 assessed as inhibition of bacterial growth measured after 2 days by resazurin dye based analysis; type: functional; conditions: MC2 155, 48 h, time 2 day; how it was run: as §2
[7] = Antimycobacterial activity against Mycobacterium avium subsp. avium ATCC 25291 assessed as inhibition of bacterial growth measured after 7 days by resazurin dye based analysis; type: functional; conditions: ATCC 25291, 168 h, time 7 day; how it was run: as §2

SMILES | Activity (Enterococcus faecium [1]) | Activity (Enterococcus faecium [2]) | MIC [3] | MIC [4] | MIC [5] | MIC [6] | MIC [7]
CC(=O)NC[C@H]1CN(c2ccc(N3CCOCC3)c(F)c2)C(=O)O1 | Active | Active | – | – | – | – | –
NNC(=O)c1ccncc1 [ISONIAZID] | – | – | 0.063 µg/mL (≈ 0.459 µM) | 4 µg/mL (≈ 29.2 µM) | > 128 µg/mL | 4 µg/mL (≈ 29.2 µM) | > 128 µg/mL
